Laboratory results: paper PMC9076119 (RSC Advances, 2019)
Where two headings read alike, the source gives them in different places.

Assays:
P. falciparum strain 3D7 = assay: P. falciparum growth inhibition assay; format: cell-based, Plasmodium falciparum
How it was run: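 3D7 parasites kept in human erythrocytes (4% hematocrit) in RPMI with 0.5% albumax and synchronized by repeated sorbitol treatment. Assay wells used complete medium, 2% hematocrit and parasitemia ≤1%. Test compound (0–100 μM final) was added to 8–10 h rings, with a DMSO solvent control. Growth ran 52 h, then SYBR green DNA fluorescence was read. Triplicate wells; experiment repeated twice.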

3D7 Plasmodium parasites = assay: Effect on parasite morphology and development; format: cell-based, Plasmodium falciparum; settings: at their IC50 value concentration, ring stage (8–10 h) 3D7 parasites treated
How it was run: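 Sorbitol-synchronised P. falciparum 3D7 cultured in human erythrocytes (4% hematocrit) in RPMI with 0.5% albumax. Ring-stage (8–10 h) parasites treated with test compound, E-64 or solvent alone as control. Light microscopy of parasitized RBCs at several time points after treatment, following progression from ring to trophozoite to schizont to merozoites and reinvasion of fresh RBCs as new rings.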

[1] = Plasmodium falciparum, 3D7, read-out: Inhibition of P. falciparum EC50, 3D7 culture, ring stage 8–10 h, 52 h growth, SYBR green

SMILES | EC50 (P. falciparum strain 3D7; [1]) [µM] | New ring formation (3D7 Plasmodium parasites) | EC50 (P. falciparum strain 3D7; read-out: Inhibition of P. falciparum EC50, 3D7 culture, ring stage 8–10 h, 52 h growth, SYBR green) [µM]
FC(F)(F)c1cccc(-n2cc(COc3ccnc4cc(Cl)ccc34)nn2)c1 [Compound T1, 7-Chloro-4-({1-[3-(trifluoromethyl)phenyl]-1H-1,2,3-triazol-4yl}methoxy) quinoline] | 49.5 |  | 
Fc1ccc(-n2cc(COc3ccnc4cc(Cl)ccc34)nn2)cc1F [Compound T4, 7-Chloro-4-{[1-(3,4-difluorophenyl)-1H-1,2,3-triazol-4-yl]methoxy} quinoline] | 21.9 | few new rings | 
Fc1ccccc1-n1cc(COc2ccnc3cc(Cl)ccc23)nn1 [Compound T5, 7-Chloro-4-{[1-(2-fluorophenyl)-1H-1,2,3-triazol-4-yl]methoxy} quinoline] | 49.5 |  | 66.6
Fc1ccc(-n2cc(COc3ccnc4cc(Cl)ccc34)nn2)cc1 [Compound T6, 7-Chloro-4-{[1-(4-fluorophenyl)-1H-1,2,3-triazol-4-yl]methoxy} quinoline] | ~57.9 |  | 
O=[N+]([O-])c1ccc(-n2cc(COc3ccnc4cc(Cl)ccc34)nn2)cc1 [Compound T7, 7-Chloro-4-{[1-(4-nitrophenyl)-1H-1,2,3-triazol-4-yl]methoxy} quinoline] | 49.9 | few new rings | 
COc1ccc(-n2cc(COc3ccnc4cc(Cl)ccc34)nn2)cc1 [Compound T8, 7-Chloro-4-{[1-(4-methoxyphenyl)-1H-1,2,3-triazol-4-yl]methoxy} quinoline] | 51.7 |  | 
Cc1ccccc1-n1cc(COc2ccnc3cc(Cl)ccc23)nn1 [Compound T9, 7-Chloro-4-{[1-(2-methylphenyl)-1H-1,2,3-triazol-4-yl]methoxy} quinoline] | 147 |  | 
Clc1ccc2c(OCc3cn(-c4ccccc4)nn3)ccnc2c1 [Compound T10, 7-Chloro-4-[(1-phenyl-1H-1,2,3-triazol-4-yl)methoxy] quinoline] | ~57.6 |  | 
